Sampled rows, rich in hits. Any-hit rate of the full collection: about 2.3%.
TRPC4 PAM – allosteric potentiators of mouse TRPC4 channel; HEK293 TRPC4beta/mu-opioid, DAMGO EC20, Fluo-4 Ca2+ flux; hits give high values; Q9QUQ5; B-score at 10 µM; 0.42% of 310,000 active; AID 2227;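 active = B-score of calcium response area above 5 SD of library B-scores, with initial fluorescence ratio within 5 SD of library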
TRPC6 inhibitor – mouse TRPC6 channel inhibition; Q61143; HEK293-TRPC6, membrane potential dye, ACh-evoked depolarization; hits give low values; B-score at 10 µM; 1.1% of 310,000 active;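 active = B-score under library mean minus 3 SD, initial fluorescence not abnormally high, positive integrated signal ratio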;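 also: B-score derived from integrated fluorescence ratio over the kinetic read; more negative B-score means stronger inhibition of depolarization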
Target sequence (Q61143 whole entry, looked up): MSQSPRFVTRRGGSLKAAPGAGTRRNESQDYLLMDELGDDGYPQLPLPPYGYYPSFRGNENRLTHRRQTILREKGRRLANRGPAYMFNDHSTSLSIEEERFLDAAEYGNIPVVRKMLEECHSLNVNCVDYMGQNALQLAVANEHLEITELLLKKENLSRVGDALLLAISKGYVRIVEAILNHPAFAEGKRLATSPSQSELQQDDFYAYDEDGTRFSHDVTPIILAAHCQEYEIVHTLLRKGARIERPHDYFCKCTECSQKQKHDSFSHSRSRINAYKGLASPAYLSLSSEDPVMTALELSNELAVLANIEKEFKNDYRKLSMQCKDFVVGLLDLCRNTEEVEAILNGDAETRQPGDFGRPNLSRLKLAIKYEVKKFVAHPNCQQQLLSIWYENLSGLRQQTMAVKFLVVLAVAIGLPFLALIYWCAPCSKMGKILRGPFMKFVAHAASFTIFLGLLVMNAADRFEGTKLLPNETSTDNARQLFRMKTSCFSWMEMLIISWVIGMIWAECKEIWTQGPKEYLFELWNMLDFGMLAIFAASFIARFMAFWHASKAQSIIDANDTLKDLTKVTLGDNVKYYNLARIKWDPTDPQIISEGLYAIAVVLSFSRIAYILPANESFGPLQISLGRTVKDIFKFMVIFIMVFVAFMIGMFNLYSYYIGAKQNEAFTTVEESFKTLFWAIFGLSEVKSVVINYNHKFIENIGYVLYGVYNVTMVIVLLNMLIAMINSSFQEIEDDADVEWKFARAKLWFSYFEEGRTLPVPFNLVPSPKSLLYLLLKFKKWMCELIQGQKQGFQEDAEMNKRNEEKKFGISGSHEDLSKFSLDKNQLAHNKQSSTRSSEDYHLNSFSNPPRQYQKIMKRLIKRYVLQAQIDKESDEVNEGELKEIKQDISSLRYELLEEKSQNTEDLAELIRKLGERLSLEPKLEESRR
TRPC4 agonist – activators of mouse TRPC4 channel; Q9QUQ5; HEK293 TRPC4beta/mu-opioid, Fluo4 calcium fluorescence; hits give high values; B-score at 10 µM; 0.49% of 310,000 active;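 active = B-score above 5 SD of library B-scores, and initial fluorescence ratio not above library mean plus 5 SD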;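 also: positive B-score marks a calcium rise read as TRPC4 activation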
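System: HEK293 cells stably co-expressing mouse TRPC4beta and mu-opioid receptor; Schedule: Fluo4 dye loading 45 min at room temperature, 110 s recording; Detection: Fluo4 fluorescence, kinetic; Evaluation: B-scored integrated calcium fluorescence ratio; Controls: buffer (low) and maximal DAMGO (high).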
TRPC4 inh – TRPC4 (mouse) channel inhibition; Q9QUQ5; B-score at 10 µM; AID 2247; 0.39% of 300,000 active; HEK293 TRPC4beta/mu-opioid, DAMGO-evoked Fluo4 calcium flux; hits give low values;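 active = B-score over 3 SD under the library average, no early fluorescence shift, positive overall ratio signal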
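System: stable TRPC4beta/mu-opioid receptor HEK293 cells; Dosing: single-point compound dosing; Measured by: Fluo4 Ca2+ flux fluorescence; Read-out basis: per-well B score of integrated baseline-normalized Fluo4 ratio.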
TRPC6 activator – mouse TRPC6 channel activation; Q61143; HEK293-TRPC6 membrane potential dye fluorescence; hits give high values; B-score at 10 µM; 0.13% of 310,000 active;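 active = B-score of the integrated fluorescence ratio above library mean plus 3 SD, and starting fluorescence ratio within library mean plus 5 SD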;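 also: higher score means more depolarization so channel activation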
A number is an active result; . = inactive; / = no result given.

SMILES	TRPC4 PAM	TRPC6 inhibitor	TRPC4 agonist	TRPC4 inh	TRPC6 activator
Cc1ccc(/C=C/C(=O)c2ccc(O)cc2)cc1	.	.	.	-6	.
COc1cccc(O)c1CN1CCCC(C(=O)c2cccc(C(F)(F)F)c2)C1 (stereo unspecified)	.	.	.	-7	.
O=C(Nc1cccnc1)C(Cc1ccccc1)n1cccc1 (stereo unspecified)	.	.	.	.	.
CCOc1cc(CN2CCCC(C(=O)c3cccc(C(F)(F)F)c3)C2)ccc1O (stereo unspecified)	.	.	.	-7	.
COc1ccc(CNC(=O)Cc2cccs2)cc1	.	.	.	.	.
CCC(=O)N1CCN=C1SCc1cccc(F)c1	.	.	.	.	.
O=C(NNC(=O)c1cc(O)c(O)c(O)c1)NC1CCCCC1	.	.	.	.	.
O=C(c1sc2ccccc2c1Cl)N(Cc1ccccc1)C1CCS(=O)(=O)C1 (stereo unspecified)	.	.	107	.	.
CCN1CCN(c2ccc(S(=O)(=O)N3CCCCC3)cc2NC(=O)c2cc3ccccc3o2)CC1	18	.	.	.	.
CCCCOc1ccc(S(N)(=O)=O)cc1	.	.	.	.	.
O/N=C(/c1ccccc1)c1cc2cc(Br)cc(Br)c2o1	.	.	.	.	.
CCCNC(=O)OCCC12CC3CC(CC(C3)C1)C2	10	.	.	.	.
CCCn1nc(NC(=O)CC(C)C)c2cc3ccccc3nc21	.	.	.	.	.
COc1ccc(N/C(C)=C2/C(=O)C(=O)N(CCO)C2c2ccc(Br)cc2)cc1 (stereo unspecified)	43	.	123	.	.
O=C(CSc1nc2[nH]ncc2c(=O)n1-c1ccccc1Br)NCc1ccccc1Cl	.	.	.	-6	.
CNC(=S)NNC(=O)c1cccn(Cc2cccc(C(F)(F)F)c2)c1=O	25	.	.	.	.
O=[N+]([O-])c1cccc(-c2ccc(CN3CCCCC3)o2)c1	13	.	.	.	.
COc1ccccc1NS(=O)(=O)c1cccc(C(=O)NC2CCN(Cc3ccccc3)CC2)c1	.	.	52	-8	.
CC(C)(Sc1cc(C(C)(C)C)c(O)c(C(C)(C)C)c1)Sc1cc(C(C)(C)C)c(O)c(C(C)(C)C)c1	.	.	83	.	.
CCN(CC)CC#CCC(O)(c1ccccc1)C1CCCCC1 (stereo unspecified)	.	.	.	.	.
COc1ccc(CC(=O)NC(c2ccccc2)c2ccc(C)cc2)c(OC)c1 (stereo unspecified)	.	.	.	.	.
O=C(O)C1C2C=CC(C2)C1C(=O)N1CCN(C/C=C/c2ccccc2)CC1 (stereo unspecified)	.	.	84	.	.
CCCCNC(=O)/C(C#N)=C/c1ccc(F)cc1F	27	.	.	.	.
COc1cc(C(=O)NCc2nnc(SCC(=O)NCc3ccco3)o2)cc(OC)c1OC	.	.	.	.	.
CCc1nnc(NC(=O)CSCc2cc(=O)n3nc(C)sc3n2)s1	.	.	.	.	.
SMILES	TRPC4 PAM	TRPC6 inhibitor	TRPC4 agonist	TRPC4 inh	TRPC6 activator
O=C(CSc1nnc(-c2ccc(Cl)cc2Cl)n1C1CCCCC1)NC1CCS(=O)(=O)C1 (stereo unspecified)	.	.	.	-6	.
CC1=NN(c2ccccc2)C(=O)/C1=C/c1ccc(Cl)cc1	10	.	.	.	.
O=C(Nc1ccc(C(F)(F)F)cc1)c1cc(S(=O)(=O)NCC2COc3ccccc3O2)ccc1F (stereo unspecified)	.	.	.	.	.
COC(=O)c1c(NC(=O)CSc2ncn[nH]2)sc(C)c1C	.	.	.	-7	.
CC(C)C(=O)NC(C)C(c1cccs1)N1CCN(c2ccccc2)CC1 (stereo unspecified)	.	.	53	.	.
CC/C(C)=N/Nc1cccc([N+](=O)[O-])c1	.	.	.	.	.
CCCCCSc1nnc2c(n1)OC(c1cccn1C)N(C(C)=O)c1ccccc1-2 (stereo unspecified)	.	.	193	.	.
CCCC(=O)Nc1cc2c3c(c1)C(C)C(=O)N3CCC2 (stereo unspecified)	.	.	.	.	.
COc1ccccc1Cn1c(CCCO)nc2ccccc21	.	.	.	.	.
CC1CCCC(C)N1C(=O)Cn1nnc(-c2ccc([N+](=O)[O-])cc2)n1 (stereo unspecified)	.	.	.	.	.
O=C(NC1CCS(=O)(=O)C1)c1cnccn1 (stereo unspecified)	.	.	.	.	.
CCN(CC)C(=O)C1CCCN(C(=O)CCn2nnnc2CN2CCOCC2)C1 (stereo unspecified)	.	.	.	.	.
COc1ccc(CN2CCN(Cc3ccccc3F)CC2)c(OC)c1	.	.	.	-5	.
CC(Oc1ccc(C(=O)c2ccccc2)cc1)C(=O)Nc1ccc(S(N)(=O)=O)cc1 (stereo unspecified)	.	.	58	.	.
COc1ccc(-c2cc(=O)oc3c(C)c(O)c(CN(C)C)cc23)cc1	.	.	.	.	.
Cc1ccc(C)c(S(=O)(=O)N2CCN(C(=O)c3cncc(Br)c3)CC2)c1	.	.	.	.	.
c1ccc(-c2ncc(CN3CCN(c4ccccn4)CC3)[nH]2)cc1	.	.	.	-6	.
c1ccc(CN2CCN(c3nc(N4CCOCC4)c4ccccc4n3)CC2)cc1	.	-5.5	.	.	.
CN(C)CCCN(C(=O)c1ccco1)c1nc2cc3c(cc2s1)OCO3	.	-7.83	.	.	.
OCCN1CCN(c2nc(-c3ccccc3)c3cc(Cl)ccc3n2)CC1	.	.	.	.	.
CCc1ccccc1NC(=S)N(CCCN(C)C)Cc1cc2cc3c(cc2[nH]c1=O)OCO3	.	.	.	-8	.
Cc1cccnc1NC1(C(F)(F)F)N=C2SCCN2C1=O (stereo unspecified)	.	.	.	.	.
CC(=O)c1cccc(NC(=O)c2ccc(C(=O)Nc3cccc(C(C)=O)c3)nc2)c1	.	.	.	.	.
Fc1ccc(-c2[nH]ncc2CN2CCN(c3ccc(F)cc3)CC2)cc1	12	.	.	.	.
Cc1ccccc1OCCCCN1CCCCC1	.	.	.	.	.
COc1cccc(NS(=O)(=O)c2ccc3[nH]cc(C(=O)NCCN4CCOCC4)c(=O)c3c2)c1	.	.	.	/	.
CN(C)CCCNC(=S)NCC(c1ccc(Cl)cc1Cl)c1c[nH]c2ccccc12 (stereo unspecified)	12	.	.	.	.

Compound activity from PubChem.
